Screening data: PubChem, several laboratories
ARFGAP1 inh: inhibitors of rat ARFGAP1. Arfgap1-stimulated ARF1 GTP hydrolysis, GDP FP detection. inhibition, % at 16.5 µM. 360,000 compounds, 0.26% hits. AID 651572;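 active = inhibition above a per-plate limit, mean inhibition of low control wells plus 3 SD, cut at about 25% in these data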;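 also: 0% = DMSO wells with enzyme and 100% = wells lacking Arfgap1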
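Material: truncated rat Arfgap1 GAP domain; Incubation: compound-enzyme preincubation 20 min, reaction 120 min, detection 60 min, 25 °C; Read-out: percent inhibition of Arfgap1-stimulated GTP hydrolysis; Technique: FP, GDP Alexa 633 tracer displaced from anti-GDP antibody, 620/688 nm; Controls: No-Arfgap1 wells (100%) versus DMSO full-reaction wells (0%); Replication: single well per compound.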
NadD block: inhibitors of Staphylococcus aureus NadD; purified NadD enzyme, colorimetric absorbance read-out; inhibition, % at 20 µM; 360,000 compounds, 0.78% hits; in the data active = inhibition above about 26%
rCAG binder: r(CAG) repeat RNA binding. TO-PRO-1 dye displacement fluorescence. 370,000 compounds, 1.3% hits. inhibition, % at 3 µM. AID 651821;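 active = inhibition above the plate cutoff, the mean of all test compounds on that plate plus 3 SD, cut at about 35% in these data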;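 also: 0% = DMSO alone and 100% = 100 µM mitoxantrone as full dye displacement; higher means more dye released from RNA so lower well fluorescence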
ASAP1 GAP inh: blocks human ASAP1-stimulated Arf1 GTP hydrolysis. inhibition, % at 16.5 µM. Q9ULH1. GDP FP detection. 360,000 compounds, 0.19% hits; in the data active = inhibition above about 25%;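 also: 0% = vehicle with enzyme and substrate and 100% = no enzyme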
Target sequence (Q9ULH1 325-724 limits assumed): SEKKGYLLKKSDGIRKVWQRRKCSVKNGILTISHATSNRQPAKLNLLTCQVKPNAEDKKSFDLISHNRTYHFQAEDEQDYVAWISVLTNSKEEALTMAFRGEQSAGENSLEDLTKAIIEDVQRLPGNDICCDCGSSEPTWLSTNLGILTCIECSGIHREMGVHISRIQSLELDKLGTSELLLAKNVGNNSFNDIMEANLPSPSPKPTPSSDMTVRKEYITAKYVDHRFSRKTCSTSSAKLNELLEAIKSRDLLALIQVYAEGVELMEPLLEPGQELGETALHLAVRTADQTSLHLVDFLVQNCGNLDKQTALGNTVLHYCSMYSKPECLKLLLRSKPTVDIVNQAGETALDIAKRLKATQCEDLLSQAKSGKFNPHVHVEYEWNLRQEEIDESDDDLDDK
NadD conf: NadD (S. aureus) inhibition, single concentration confirmation. shares compounds with NadD block. purified S. aureus NadD, colorimetric enzyme assay. inhibition, % at 20 µM. 2,000 compounds, 13% hits. AID 624309; in the data active = inhibition mostly above about 42%, no sharp cut-off; inactive = mostly below about 42%
* marks the source's active call; other numbers are inactive results; / = no result given; ! = not active in a repeat. An excerpt weighted towards active compounds, which were near 2.2% of everything screened.

SMILES	ARFGAP1 inh	NadD block	rCAG binder	ASAP1 GAP inh	NadD conf
Clc1ccc(/C=N/NC2=Nc3cccc4cccc2c34)cc1	-0.2	30.2*	6.5	-0.7	16.7
COc1ccccc1-c1ccc([C@@H]2C[C@H]3[C@H](CON3C)CN2CC2CCCCC2)cc1	4.5	/	2.6	-3.5	/
CC(C)c1nc2sc3c(=S)nc[nH]c3c2c2c1CCC2	4.4	9.3	10.4	3.4	/
Cc1ccc(S(=O)(=O)Nc2ccc(O)c(Sc3ncn[nH]3)c2)cc1	4.1	-5.1	4.0	3.8	/
COc1ccc(COc2cc(-c3cccc(OC)c3)nc3ccc(NC(=O)c4ccc(C)cc4)cc23)cc1	4.6	40.4*	15.6	15.9	19.9
CC1CCc2c(sc(NC(=O)Cn3nc(C(=O)O)c4ccccc4c3=O)c2C#N)C1 (centres undefined)	-0.9	38.6*	4.2	4.2	-5.6
Cn1cnnc1SCc1ccc(-c2ccc(Br)cc2)o1	-4.0	40.8*	5.7	-10.3	13.4
Cc1ccc2nc(/N=C(\N)NC(=O)N3c4ccccc4Sc4ccccc43)nc(C)c2c1	-4.4	31.0*	6.0	-2.1	5.5
Cc1ccc(C)c(S(=O)(=O)N2CCC(c3nc4c(nnn4Cc4ccc5c(c4)OCCO5)c(=O)[nH]3)CC2)c1	-6.2	45.5*	11.1	4.7	10.0
Cc1ccc(-c2nc(NC(=O)c3ccc(S(=O)(=O)N(CCC#N)CCC#N)cc3)sc2-c2ccccc2)cc1	11.7	2.3	5.1	8.0	/
CC(C)OCCCn1c(=N)c(C(N)=S)cc2c(=O)n3ccccc3nc21	-1.7	25.6*	2.1	-3.4	8.9
CC(C)CNS(=O)(=O)/C=C/c1ccccc1CCNC(=O)OC(C)(C)C	/	/	2.1	/	/
CCNC(=O)C1(C)CCCN(C(=O)c2ccc(C(F)(F)F)nc2C)C1 (centres undefined)	3.6	3.8	0.0	-14.6	/
Cc1cc(-c2csc(NC(=O)c3ccccc3C(F)(F)F)n2)c(C)n1Cc1ccccc1	11.5	33.2*	18.5	-12.9	19.5
CCCCN1C2=C(C(=O)CCC2)C(c2ccc(Cl)c(Cl)c2)C2=C1c1ccccc1C2=O (centres undefined)	9.9	32.0*	5.7	0.1	8.4
O=C(O)/C(=C\c1ccc(Cl)cc1)c1ccc(S(=O)(=O)N2CCCC2)s1	7.8	2.2	27.1	10.4	/
CC(C)n1c(=S)[nH]c2scc(-c3cccs3)c2c1=O	-0.2	29.6*	28.5	5.2	67.2*
C/C(=N\NC(N)=S)C1=CCC2C3CC[C@H]4CC(O)CC[C@]4(C)C3CC[C@]12C (some centres undefined)	3.7	36.4*	1.8	-1.3	11.8
COc1cccc2c(=O)c3cccc(N)c3[nH]c12	-2.3	38.5*	28.7	-11.9	10.4
Cc1sc(NC(=O)c2cc(-c3ccc(Cl)cc3)nc3ccccc23)c(C(N)=O)c1C	11.5	33.0*	5.7	-6.1	5.9
Cc1ccc(N=C2SC(C(=O)Nc3ccc(OC(F)(F)F)cc3)C(N)=C2C(=O)Nc2c(C)cc(C)cc2C)cc1 (centres undefined)	13.9	32.6*	25.7	6.8	38.0
COc1cccc(C(N)c2nc(-c3csc4ccccc34)cs2)c1 (centres undefined)	/	3.4	/	/	/
C[C@H]1CNC(=O)c2c(C(=O)N[C@@H](Cc3c[nH]c4ccccc34)C(=O)OC(C)(C)C)ncn21	6.1	13.4	-0.5	4.8	/
CC(=O)OC[C@@H]1CN(Cc2ccccc2)C[C@H](n2cnc3c(NC4CC4)ncnc32)O1	0.7	0.6	0.2	5.9	/
Clc1ccc(C2=Nn3c(nnc3-c3n[nH]c4c3CCC4)SC2)cc1Cl	-3.5	30.4*	12.8	-0.4	39.6
SMILES	ARFGAP1 inh	NadD block	rCAG binder	ASAP1 GAP inh	NadD conf
Cc1cc2nc(/N=C(\N)NC(=O)N3c4ccccc4Sc4ccccc43)nc(C)c2cc1C	3.9	26.7*!	16.5	4.2	7.5
O=c1[nH]c(C2CCN(S(=O)(=O)c3ccc4c(c3)OCCO4)CC2)nc2c1nnn2Cc1ccccc1	-5.4	2.0	8.6	6.5	/
COc1ccc(-c2cc(C(=O)Nc3sc4c(c3C#N)CCCC4)c3ccccc3n2)cc1	0.3	36.1*	4.1	2.3	13.8
O=C(O)c1ccccc1NS(=O)(=O)c1ccc(NN=Cc2ccc(F)cc2)c([N+](=O)[O-])c1	/	11.5	/	/	/
Cc1cccc(N2CC(C(=O)Nc3nnc(SCCN4CCOCC4)s3)CC2=O)c1 (centres undefined)	-13.9	26.6*	11.9	1.6	20.1
O=C(COC(=O)c1cccnc1)NC1CCCc2ccccc21 (centres undefined)	-4.0	-1.7	0.9	-0.7	/
O=S(=O)(Nc1cccc(S(=O)(=O)N2CCCCCC2)c1)c1ccccc1	-10.4	-4.1	15.6	-9.6	/
